# pIC50, pKd: −log10 of the molar value. Active and inactive are the calls of the source. The calls are words filed in the database; no cut-off is given here.
# Experiments:
# [1] = tested on: Staphylococcus aureus; experiment: Antibacterial activity against macrolide, lincomycin, telithromycin resistant and cipro-bay susceptible, methicillin-resistant Staphylococcus aureus assessed as bacterial growth inhibition; type: functional
# [2] = tested on: Staphylococcus aureus; experiment: Antibacterial activity against methicillin, macrolide, lincomycin, telithromycin, cipro-bay resistant Staphylococcus aureus assessed as bacterial growth inhibition; type: functional
# [3] = tested on: Staphylococcus aureus; experiment: Antibacterial activity against methicillin resistant and macrolide, lincomycin, telithromycin, cipro-bay susceptible Staphylococcus aureus assessed as bacterial growth inhibition; type: functional
# [4] = tested on: Staphylococcus aureus; experiment: Antibacterial activity against methicillin, fusidic-acid, macrolide resistant and lincomycin, telithromycin, cipro-bay susceptible Staphylococcus aureus assessed as bacterial growth inhibition; type: functional
# [5] = tested on: Staphylococcus aureus; experiment: Antibacterial activity against methicillin resistant Staphylococcus aureus infected in C57BL/6J mouse model of peritonitis assessed as mouse survival by measuring number of mouse at 10 mg/kg, ip administered at 1 and 5 hrs post infection relative to control; type: functional
# Summary of the method: (§1)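 Female C57BL/6J mice infected intraperitoneally with 1.5–2.0 × 10^7 CFU MRSA in 5% w/v hog gastric mucin; n = 5 per group; intraperitoneal treatment at 10 mg/kg at 1 and 5 h post-infection; vancomycin 10 mg/kg as control; survival and kidney bacterial load recorded.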
# [6] = tested on: Staphylococcus aureus; experiment: Antibacterial activity against methicillin sensitive Staphylococcus aureus assessed as inhibition of bacterial growth measured after 16 hrs by agar plate dilution method; type: functional
# Summary of the method: (§2)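 Clinical MSSA and MRSA strains isolated from local hospitals; MIC determined by plate dilution; data from at least two independent experiments.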
# [7] = tested on: Escherichia coli; experiment: Binding affinity to His6-tagged Escherichia coli FabH expressed in Escherichia coli BL21 (DE3) assessed as decrease in melting temperature at 10 uM by SYPRO orange based differential scanning fluorimetry
# Summary of the method: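 Purified E. coli FabH melting curves were recorded with and without ligand by thermal-shift fluorometry in 1.0 M Tris-HCl, pH 6.8, a buffer chosen from seven screened. ΔTm was taken from the Tm shift; n = 4.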
# [8] = target: T1, 3-oxoacyl-[acyl-carrier-protein] synthase 2 (Staphylococcus aureus) (UniProt Q5TKS0); experiment: Binding affinity to His6-tagged Staphylococcus aureus FabF expressed in Escherichia coli BL21 (DE3) assessed as decrease in melting temperature at 10 uM by SYPRO orange based differential scanning fluorimetry
# T1 sequence (whole entry): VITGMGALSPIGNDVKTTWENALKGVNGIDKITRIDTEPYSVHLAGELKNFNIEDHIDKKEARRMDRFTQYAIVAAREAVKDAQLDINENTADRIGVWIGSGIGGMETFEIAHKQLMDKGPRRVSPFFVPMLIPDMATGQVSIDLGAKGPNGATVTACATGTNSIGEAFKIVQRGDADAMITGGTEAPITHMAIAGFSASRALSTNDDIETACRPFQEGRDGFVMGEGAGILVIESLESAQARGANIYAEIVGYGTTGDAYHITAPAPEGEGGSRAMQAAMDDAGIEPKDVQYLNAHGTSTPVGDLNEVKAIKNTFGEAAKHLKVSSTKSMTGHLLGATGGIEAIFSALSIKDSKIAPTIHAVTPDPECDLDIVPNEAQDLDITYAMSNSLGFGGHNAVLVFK
# Summary of the method: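 S. aureus FabF melting curves were measured by DSF in 20 mM HEPES, 180 mM NaCl, pH 7.5, a buffer selected by screening seven buffers. ΔTm was derived from the melting-temperature shift caused by ligand; n = 4.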
# [9] = tested on: Staphylococcus aureus; experiment: Antibacterial activity against methicillin resistant Staphylococcus aureus assessed as inhibition of bacterial growth measured after 16 hrs by agar plate dilution method; type: functional; summary of the method: as §2
# [10] = tested on: Staphylococcus aureus; experiment: Antibacterial activity against Staphylococcus aureus ATCC 29213 assessed as inhibition of bacterial growth measured after 16 hrs by agar plate dilution method; type: functional
# Summary of the method: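 MIC determined by plate dilution against the reference strain; values from at least two independent experiments.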
# [11] = tested on: Staphylococcus aureus; experiment: Antibacterial activity against methicillin resistant Staphylococcus aureus infected in C57BL/6J mouse model of peritonitis assessed as bacterial load in kidney at 10 mg/kg, ip administered at 1 and 5 hrs post infection; type: functional, organism-based; summary of the method: as §1
# [12] = tested on: Escherichia coli; experiment: Binding affinity to His6-tagged Escherichia coli FabF C163Q mutant expressed in Escherichia coli BL21 (DE3) assessed as stoichiometry ratio measured after 200 sec by isothermal titration calorimetry
# Summary of the method: (§3)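 Ligands were dissolved in PBS (10 mM, pH 7.4) and titrated into E. coli FabF(C163Q) in the same buffer. Protein was at 12 or 14 μM and ligand at 250 μM. Thermodynamic parameters (ΔH, ΔS, ΔG, Kd, n) were calculated from the heat of binding. Runs were done at least three times; one representative run was used.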
# [13] = tested on: Staphylococcus aureus; experiment: Inhibition of Staphylococcus aureus FabH A81V/A111T mutant assessed as bacterial growth inhibition measured after 18 hrs by resazurin dye based broth dilution assay
# Summary of the method: (§4)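 S. aureus strains carrying point mutations in the FabH active site; MIC determined by broth dilution; data from at least two independent experiments.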
# [14] = tested on: Staphylococcus aureus; experiment: Antibacterial activity against methicillin resistant Staphylococcus aureus infected in C57BL/6J mouse model of peritonitis assessed as mouse survival at 10 mg/kg, ip administered at 1 and 5 hrs post infection; type: functional, organism-based; summary of the method: as §1
# [15] = tested on: Escherichia coli; experiment: Binding affinity to His6-tagged Escherichia coli FabF C163Q mutant expressed in Escherichia coli BL21 (DE3) assessed Gibbs free energy change measured after 200 sec by isothermal titration calorimetry; summary of the method: as §3
# [16] = tested on: Escherichia coli; experiment: Binding affinity to His6-tagged Escherichia coli FabF C163Q mutant expressed in Escherichia coli BL21 (DE3) assessed as change in entropy measured after 200 sec by isothermal titration calorimetry; summary of the method: as §3
# [17] = Inhibition of Staphylococcus aureus FabB/FabF
# [18] = tested on: Staphylococcus aureus; experiment: Antibacterial activity against methicillin resistant Staphylococcus aureus assessed as inhibition of bacterial growth measured after 18 hrs in presence of 10% human serum by resazurin dye based broth dilution assay; type: functional
# [19] = Binding affinity to His6-tagged Escherichia coli FabF C163Q mutant expressed in Escherichia coli BL21 (DE3) assessed as binding constant measured after 200 sec by isothermal titration calorimetry; summary of the method: as §3
# [20] = tested on: Escherichia coli; experiment: Antibacterial activity against Escherichia coli harboring delta tolC mutant assessed as inhibition of bacterial growth measured after 16 hrs by agar plate dilution method; type: functional
# [21] = tested on: Escherichia coli; experiment: Binding affinity to His6-tagged Escherichia coli FabF C163Q mutant expressed in Escherichia coli BL21 (DE3) assessed as change in enthalpy measured after 200 sec by isothermal titration calorimetry; summary of the method: as §3
# [22] = tested on: Enterococcus faecalis; experiment: Antibacterial activity against Enterococcus faecalis ATCC 29212 assessed as inhibition of bacterial growth measured after 16 hrs by agar plate dilution method; type: functional
# [23] = Inhibition of Staphylococcus aureus FabH
# [24] = tested on: Staphylococcus aureus; experiment: Antibacterial activity against methicillin resistant Staphylococcus aureus infected in C57BL/6J mouse model of peritonitis assessed as mouse survival when infected with 2.5x10^7 CFU bacteria at 10 mg/kg, ip administered at 1 and 5 hrs post infection; type: functional, organism-based
# Summary of the method: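 Female C57BL/6J mice given a higher intraperitoneal MRSA inoculum of 2.5 × 10^7 CFU; intraperitoneal treatment at 1 and 5 h post-infection; survival recorded.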
# [25] = tested on: Staphylococcus aureus; experiment: Inhibition of Staphylococcus aureus FabH A81V mutant assessed as bacterial growth inhibition measured after 18 hrs by resazurin dye based broth dilution assay; summary of the method: as §4
smiles,measurement,setting,value
C=C1[C@H]2CC[C@@]3(C=CC(=O)[C@@](C)(CCC(=O)Nc4c(O)ccc(C(=O)O)c4O)[C@@H]3C2)[C@H]1O [PLATENCIN A3],MIC,[1],8 µg/mL
same,MIC,[2],8 µg/mL
same,MIC,[3],8 µg/mL
same,MIC,[4],8 µg/mL
"C=CCSC1=C[C@]23CCC(C[C@H]2[C@](C)(CCC(=O)Nc2c(O)ccc(C(=O)O)c2O)C1=O)C(=C)C3 (single isomer, unassigned)",Activity,[5],80%
same,MIC,[6],1 µg/mL
same,Activity,[7],Active
same,Activity,[8],Active
same,MIC,[9],1 µg/mL
same,MIC,[10],2 µg/mL
same,Activity,[11],Active
C=C1C[C@@]23C=CC(=O)[C@@](C)(CCC(=O)Nc4c(O)ccc(C(=O)O)c4O)[C@@H]2C[C@@H]1CC3 [PLATENCIN],Ratio,[12],1.12
same,MIC,[13],32 µg/mL
same,MIC,[6],1 µg/mL
same,Activity,[14],Active
same,deltaG,[15],-10.3 kcal/mol
same,-TdeltaS,[16],-7.44 kcal/mol
same,pIC50,[17],5.34
same,MIC,[18],8 µg/mL
same,pKd,[19],7.57
same,MIC,[20],4 µg/mL
same,Activity,[7],Active
same,Activity,[8],Active
same,deltaH,[21],-2.84 kcal/mol
same,MIC,[9],1 µg/mL
same,MIC,[10],1 µg/mL
same,MIC,[22],2 µg/mL
same,pIC50,[23],5.04
same,Activity,[24],inactive
same,Activity,[11],Active
same,MIC,[25],> 32 µg/mL

# Reference: ChEMBL document CHEMBL4765495, “Semisynthesis and Biological Evaluation of Platencin Thioether Derivatives: Dual FabF and FabH Inhibitors against MRSA” (ACS Med Chem Lett, 2021)
